Assay results from article PMC9933479 (ACS Omega, 2023).
Entries after “also recorded” stand apart in the source; their conditions may differ. Where two headings read alike, the source gives them in different places.

What was measured:
[1] = test system: HCT-116 (colon carcinoma); test: MTT assay, cytotoxicity/growth inhibition; assay type: cell-based; conditions: Homo sapiens; for IC50: HCT-116; for inhibition at 20 µM: HCT-116, 48 h, read-out: Cytotoxic Activity (% Growth Inhibition)
Procedure, shortened: (§1)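 Cells were grown in RPMI (A549, HCT-116, PC-3) or DMEM (MCF-7) with 10% FBS at 37 °C and 5% CO2. Seeding per well was […] and PC-3 8 × 10^4 cells. […] MTT 250 μg/mL, 4 h; DMSO; A570; triplicate; mean ± SE.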

[2] = test system: PC-3 (prostate carcinoma); test: MTT assay, cytotoxicity/growth inhibition; assay type: cell-based; conditions: Homo sapiens; for inhibition at 20 µM: 48 h, read-out: Cytotoxic Activity (% Growth Inhibition)
Procedure, shortened: as §1

[3] = test system: HOP92; test: In vitro cytotoxicity, expanded lung cancer panel; assay type: cell-based; conditions: Homo sapiens, HOP-92
[4] = test system: normal human embryonic kidney cells (HEK293); test: Selectivity index versus normal cell line; assay type: cell-based
[5] = test system: A549 cells; test: Intracellular ROS, DCFDA/DCFHDA staining; assay type: cell-based, human; conditions: A549, DCFDA dye, 48 h
Procedure, shortened: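 Seeded A549 cells (3 × 10^4 per well) adhered 24 h at 37 °C, then received test compound at 1, 3.5 or 5 μM for 48 h. Cells were loaded with 10 μM DCFHDA for 30 min at 37 °C and moved to PBS. Intracellular ROS was imaged by fluorescence microscopy. H2O2 (0.05%) was the positive control.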

[6] = test system: A549 cells; test: Mitochondrial membrane potential, Rhodamine-123 staining; assay type: cell-based, human; conditions: A549, Rh-123 dye, 1, 3.5 and 5 μM, 48 h, versus untreated cells
Procedure, shortened: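 A549 cells (3 × 10^4 per well) adhered 24 h at 37 °C and were treated with test compound at 1, 3.5 and 5 μM for 48 h. They were stained with 10 μM rhodamine-123 for 30 min at 37 °C and washed in PBS. Fluorescence microscopy read mitochondrial membrane potential as Rh-123 fluorescence, compared with untreated cells.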

[7] = test system: MCF-7 (breast carcinoma); test: MTT assay, cytotoxicity/growth inhibition; assay type: cell-based; conditions: Homo sapiens; for IC50: MCF7; for inhibition at 20 µM: MCF7, 48 h, read-out: Cytotoxic Activity (% Growth Inhibition)
Procedure, shortened: as §1

[8] = test system: A549 cells; test: DAPI staining, nuclear morphology / apoptosis; assay type: cell-based, human; conditions: A549, 1, 3.5 and 5 μM, 48 h
Procedure, shortened: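 A549 cells (3 × 10^4 per well) were grown 48 h, then exposed to test compound at 1, 3.5 and 5 μM for 48 h. Cells were washed in PBS, fixed in ice-cold 4% paraformaldehyde for 20 min and permeabilised with 0.25% Triton X-100. Staining was DAPI at 1 μg/mL final for 30 min, read by fluorescence microscopy. Cisplatin 17 μM was the positive control.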

[9] = test system: A549 (lung carcinoma); test: MTT assay, cytotoxicity/growth inhibition; assay type: cell-based, human; conditions: for IC50 / inhibition at 20 µM: Homo sapiens; for IC50: A549; for inhibition at 20 µM: A549, 48 h
Procedure, shortened: as §1

[10] = test system: HOP62; test: In vitro cytotoxicity, expanded lung cancer panel; assay type: cell-based; conditions: Homo sapiens, HOP-62
[11] = read-out: Cytotoxic Activity (% Growth Inhibition), A549, 20 μM concentration, MTT, 48 h

| Compound | IC50 [1] [µM] | inhibition at 20 µM [1] [%] | IC50 [2] [µM] | inhibition at 20 µM [2] [%] | IC50 [3] [µM] | selectivity index (SI) wrt HEK cell line ([4]; A549 versus HEK293) | selectivity index (SI) wrt HEK cell line ([4]; HOP62 versus HEK293) | selectivity index (SI) wrt HEK cell line ([4]; HOP92 versus HEK293) | intracellular ROS generation ([5]; 1 μM) | intracellular ROS levels ([5]; 3.5 and 5 μM) | mitochondrial membrane potential (MMP) [6] | IC50 [7] [µM] | inhibition at 20 µM [7] [%] | nuclear morphology / apoptosis (DAPI staining) [8] | Cytotoxic Activity (% Growth Inhibition) ([9]; A549, 20 μM concentration, MTT, 48 h, 20 µM) [%] | potency relative to andrographolide (times / fold more potent) ([9]; A549, ratio of IC50 values) | IC50 [9] [µM] | inhibition at 20 µM [9, 11] [%] | IC50 [10] [µM] | inhibition at 20 µM ([9]; read-out: Cytotoxic Activity (% Growth Inhibition)) [%] |
| --- | --- | --- | --- | --- | --- | --- | --- | --- | --- | --- | --- | --- | --- | --- | --- | --- | --- | --- | --- | --- |
| COc1ccc(CC(=O)OCC2=CCC3[C@](C)(CO)[C@H](O)CC[C@@]3(C)[C@@H]2/C=C/C2=CCOC2=O)cc1 (stereo partly drawn) [Compound 9s, ((1S,5R,6R,8aR)-6-Hydroxy-5-(hydroxymethyl)-5,8a-dimethyl-1-((E)-2-(2-oxo-2,5-dihydrofuran-3-yl)vinyl)-1,4,4a,5,6,7,8,8a-octahydronaphthalen-2-yl)methyl 2-(4-Methoxyphenyl)acetate] | > 20 | 4.1 ± 0.97 | > 20 | 27.6 ± 0.89 | 38.6 | 13.9 | 3.7 | 1.26 | increases reactive oxygen species (ROS); also recorded: significantly induced more ROS generation | ROS levels decrease | disturbed mitochondrial membrane potential (MMP); also recorded: significant reduction in MMP; also recorded: disturbs mitochondrial membrane potential | 14.6 | 54 ± 0.74 | nuclear morphological changes; also recorded: altered staining pattern, apoptotic bodies, and condensed chromatin; also recorded: induces apoptosis | 82.2 ± 0.78 | ~7 | 3.5 | 82 | 13 |  |
| C[C@]1(CO)C2CC=C(COC(=O)Cc3ccccc3)[C@@H](/C=C/C3=CCOC3=O)[C@]2(C)CC[C@H]1O (stereo partly drawn) [Compound 9o, ((1S,5R,6R,8aR)-6-Hydroxy-5-(hydroxymethyl)-5,8a-dimethyl-1-((E)-2-(2-oxo-2,5-dihydrofuran-3-yl)vinyl)-1,4,4a,5,6,7,8,8a-octahydronaphthalen-2-yl)methyl 2-Phenylacetate] |  | 0 |  | 15 ± 0.72 |  |  |  |  |  |  |  |  | 29.2 ± 0.29 |  |  |  |  |  |  | 43.4 ± 0.19 |
| COc1ccc(CC(=O)OCC2=CCC3[C@]4(C)COC(c5ccccc5)O[C@@H]4CC[C@@]3(C)[C@@H]2/C=C/C2=CCOC2=O)cc1 (stereo partly drawn) [Compound 8s, ((4aR,6aR,7S,10bR)-6a,10b-Dimethyl-7-((E)-2-(2-oxo-2,5-dihydrofuran-3-yl)vinyl)-3-phenyl-4a,5,6,6a,7,10,10a,10b-octahydro-1H-naphtho[2,1-d][1,3]dioxin-8-yl)methyl 2-(4-Methoxyphenyl)acetate] | > 20 | 22.1 ± 0.44 | 5.9 | 75 ± 0.93 |  |  |  |  |  |  |  | 16.9 | 54 ± 0.53 |  |  |  | 6.6 | 78 ± 0.97 |  |  |
| C[C@]1(CO)C2CC=C(COC(=O)c3ccc(Br)cc3F)[C@@H](/C=C/C3=CCOC3=O)[C@]2(C)CC[C@H]1O (stereo partly drawn) [Compound 9m, ((1S,5R,6R,8aR)-6-Hydroxy-5-(hydroxymethyl)-5,8a-dimethyl-1-((E)-2-(2-oxo-2,5-dihydrofuran-3-yl)vinyl)-1,4,4a,5,6,7,8,8a-octahydronaphthalen-2-yl)methyl 4-Bromo-2-fluorobenzoate] | > 20 | 23.1 ± 0.84 | 7.6 | 78.9 ± 0.96 |  |  |  |  |  |  |  | > 20 | 8 ± 0.85 |  |  |  | > 20 | 14.9 ± 0.24 |  |  |
| CCCCCCCCCC(=O)OCC1=CCC2[C@]3(C)COC(c4ccccc4)O[C@@H]3CC[C@@]2(C)[C@@H]1/C=C/C1=CCOC1=O (stereo partly drawn) [Compound 8x, ((4aR,6aR,7S,10bR)-6a,10b-Dimethyl-7-((E)-2-(2-oxo-2,5-dihydrofuran-3-yl)vinyl)-3-phenyl-4a,5,6,6a,7,10,10a,10b-octahydro-1H-naphtho[2,1-d][1,3]dioxin-8-yl)methyl Decanoate] |  | 50.1 ± 0.4 |  | 39 ± 0.24 |  |  |  |  |  |  |  |  | 45 ± 0.98 |  |  |  |  | 49.7 ± 0.79 |  |  |
| C[C@@]12COC(c3ccccc3)O[C@@H]1CC[C@]1(C)C2CC=C(COC(=O)Cc2ccc(I)cc2)[C@H]1/C=C/C1=CCOC1=O (stereo partly drawn) [Compound 8r, ((4aR,6aR,7S,10bR)-6a,10b-Dimethyl-7-((E)-2-(2-oxo-2,5-dihydrofuran-3-yl)vinyl)-3-phenyl-4a,5,6,6a,7,10,10a,10b-octahydro-1H-naphtho[2,1-d][1,3]dioxin-8-yl)methyl 2-(4-Iodophenyl)acetate] | > 20 | 22.1 ± 0.58 | 5.8 | 77 ± 0.48 |  |  |  |  |  |  |  | > 20 | 42 ± 0.69 |  |  |  | > 20 | 2.9 ± 0.69 |  |  |
